Results on 1 compound are retold here after ChEMBL document CHEMBL4028865, “Targeted Polypharmacology: Discovery of a Highly Potent Non-Hydroxamate Dual Matrix Metalloproteinase (MMP)-10/-13 Inhibitor” (J Med Chem, 2017).

Experiment [1] deals with 72 kDa type IV collagenase (Homo sapiens) (UniProt P08253). Description: Inhibition of C-terminal tagged human recombinant MMP2 catalytic domain expressed in Escherichia coli assessed as residual activity at 10 uM using (5-FAM/QX) FRET peptide as substrate by fluorescence assay relative to control. The procedure, abridged:
(§1)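 Residual enzyme activity read at a single 10 μM inhibitor concentration, in duplicate. Fluorescence assay on cleavage of the QXL520/5-FAM FRET peptide. Buffer was 50 mM HEPES pH 7.5 with 10 mM CaCl₂, 0.01% Brij-35 and 0.1 mg/ml BSA. GM6001 served as control inhibitor. Same assay system as the IC50 determinations.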

In experiment [2] the target is Stromelysin-1 (Homo sapiens) (UniProt P08254). Briefly: Inhibition of C-terminal tagged human recombinant MMP3 catalytic domain expressed in Escherichia coli assessed as residual activity at 10 uM using (5-FAM/QX) FRET peptide as substrate by fluorescence assay relative to control. The method in brief:
as §1

The target in experiment [3] is T1, Collagenase 3 (Homo sapiens, UniProt P45452). Briefly: Inhibition of C-terminal tagged human recombinant MMP13 catalytic domain expressed in Escherichia coli using (5-FAM/QX) FRET peptide as substrate by fluorescence assay. The method in brief: (§2)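 IC50 from 10 concentrations in 3-fold dilution, starting at 10 μM or 100 μM, with two to six replicates. Run only for compounds leaving under 20% residual activity at 10 μM. Fluorescence read-out of QXL520/5-FAM FRET peptide cleavage in 50 mM HEPES pH 7.5, 10 mM CaCl₂, 0.01% Brij-35 and 0.1 mg/ml BSA. Four-parameter least-squares fit; GM6001 as control.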

For experiment [4], the target named is Matrix metalloproteinase-9 (Homo sapiens) (UniProt P14780). Description: Inhibition of MMP9 (unknown origin) assessed as residual activity at 10 uM using (5-FAM/QX) FRET peptide as substrate by fluorescence assay relative to control. The method in brief: as §1
Chain of Matrix metalloproteinase-9 (Homo sapiens) (P14780 whole entry, the tested form may be a part): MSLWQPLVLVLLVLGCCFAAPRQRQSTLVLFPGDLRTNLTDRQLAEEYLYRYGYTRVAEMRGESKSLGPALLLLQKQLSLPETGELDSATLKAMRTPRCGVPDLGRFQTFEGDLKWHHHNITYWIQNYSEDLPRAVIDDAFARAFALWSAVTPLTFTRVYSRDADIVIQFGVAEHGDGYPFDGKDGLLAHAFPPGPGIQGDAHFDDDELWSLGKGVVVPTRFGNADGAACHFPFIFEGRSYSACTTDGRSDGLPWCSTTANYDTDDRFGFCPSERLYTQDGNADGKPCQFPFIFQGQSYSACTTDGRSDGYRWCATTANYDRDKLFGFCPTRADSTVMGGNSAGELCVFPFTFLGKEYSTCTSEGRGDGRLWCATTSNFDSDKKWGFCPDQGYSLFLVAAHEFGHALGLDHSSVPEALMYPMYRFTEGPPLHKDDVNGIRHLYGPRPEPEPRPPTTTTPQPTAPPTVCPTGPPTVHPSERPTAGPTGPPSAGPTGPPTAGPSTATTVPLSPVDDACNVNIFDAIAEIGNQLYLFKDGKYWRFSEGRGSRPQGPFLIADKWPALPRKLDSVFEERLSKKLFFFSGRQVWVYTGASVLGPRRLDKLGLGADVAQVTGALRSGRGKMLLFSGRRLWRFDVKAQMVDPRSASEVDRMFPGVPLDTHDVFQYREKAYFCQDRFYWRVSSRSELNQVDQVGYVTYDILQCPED
The target of experiment [5] is Macrophage metalloelastase (Homo sapiens) (UniProt P39900). Briefly: Inhibition of C-terminal tagged human recombinant MMP12 catalytic domain expressed in Escherichia coli assessed as residual activity at 10 uM using (5-FAM/QX) FRET peptide as substrate by fluorescence assay relative to control. The procedure, abridged: as §1
Chain of Macrophage metalloelastase (Homo sapiens) (P39900 106-470 limits assumed): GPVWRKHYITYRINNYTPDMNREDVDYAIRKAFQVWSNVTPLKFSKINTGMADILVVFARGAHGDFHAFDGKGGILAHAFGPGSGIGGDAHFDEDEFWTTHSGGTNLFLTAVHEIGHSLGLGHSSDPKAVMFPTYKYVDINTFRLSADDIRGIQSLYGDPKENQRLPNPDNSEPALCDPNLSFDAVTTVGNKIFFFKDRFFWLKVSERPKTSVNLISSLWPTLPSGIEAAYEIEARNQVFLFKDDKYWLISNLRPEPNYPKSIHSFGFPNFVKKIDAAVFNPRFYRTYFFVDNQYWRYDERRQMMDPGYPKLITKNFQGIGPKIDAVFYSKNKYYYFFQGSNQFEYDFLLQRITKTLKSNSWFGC
Experiment [6] deals with T2, Stromelysin-2 (Homo sapiens, UniProt P09238). Description: Inhibition of MMP10 (unknown origin) assessed using (5-FAM/QX) FRET peptide as substrate by fluorescence assay. The procedure, abridged:
as §2
Target sequence in this assay (P09238 whole entry): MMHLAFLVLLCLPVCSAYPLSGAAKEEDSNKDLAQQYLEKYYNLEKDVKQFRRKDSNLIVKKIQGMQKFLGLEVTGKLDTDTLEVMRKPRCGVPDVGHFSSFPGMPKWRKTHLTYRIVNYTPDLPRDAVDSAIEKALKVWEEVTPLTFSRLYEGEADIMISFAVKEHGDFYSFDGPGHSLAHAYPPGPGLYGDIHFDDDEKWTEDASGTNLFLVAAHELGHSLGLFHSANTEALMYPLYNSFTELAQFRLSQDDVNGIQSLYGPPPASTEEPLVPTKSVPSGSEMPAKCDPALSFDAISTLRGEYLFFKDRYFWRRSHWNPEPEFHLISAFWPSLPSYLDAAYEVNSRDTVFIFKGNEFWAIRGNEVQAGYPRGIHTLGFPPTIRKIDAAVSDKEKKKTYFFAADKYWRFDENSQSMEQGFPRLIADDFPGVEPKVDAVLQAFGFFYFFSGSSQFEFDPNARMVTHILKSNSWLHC

The target of experiment [7] is T2, Stromelysin-2. Description: Inhibition of MMP10 (unknown origin) assessed as residual activity at 10 uM using (5-FAM/QX) FRET peptide as substrate by fluorescence assay relative to control. The procedure, abridged:
as §1
Target sequence in this assay (P09238 99-476 limits assumed): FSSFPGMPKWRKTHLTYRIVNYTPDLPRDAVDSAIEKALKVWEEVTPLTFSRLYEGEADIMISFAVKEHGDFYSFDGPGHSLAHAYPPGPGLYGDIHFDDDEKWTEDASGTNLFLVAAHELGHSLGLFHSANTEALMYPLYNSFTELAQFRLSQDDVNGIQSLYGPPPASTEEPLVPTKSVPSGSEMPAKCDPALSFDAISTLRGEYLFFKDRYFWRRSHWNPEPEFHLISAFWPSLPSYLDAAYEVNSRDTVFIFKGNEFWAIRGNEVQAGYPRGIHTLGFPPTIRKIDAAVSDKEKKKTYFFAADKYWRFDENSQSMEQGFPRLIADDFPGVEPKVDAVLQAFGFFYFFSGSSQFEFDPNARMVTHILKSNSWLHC

Experiment [8] deals with T1, Collagenase 3. Briefly: Inhibition of C-terminal tagged human recombinant MMP13 catalytic domain expressed in Escherichia coli assessed as residual activity at 10 uM using (5-FAM/QX) FRET peptide as substrate by fluorescence assay relative to control. The method in brief: as §1
The target in experiment [9] is Neutrophil collagenase (Homo sapiens) (UniProt P22894). Description: Inhibition of MMP8 (unknown origin) assessed as residual activity at 10 uM using (5-FAM/QX) FRET peptide as substrate by fluorescence assay relative to control. The method in brief:
as §1

For experiment [10], the target named is Matrix metalloproteinase-14 (Homo sapiens) (UniProt P50281). Briefly: Inhibition of C-terminal tagged human recombinant MMP14 catalytic domain expressed in Escherichia coli assessed as residual activity at 10 uM using (5-FAM/QX) FRET peptide as substrate by fluorescence assay relative to control. The procedure, abridged:
as §1

The target in experiment [11] is T3, Interstitial collagenase (Homo sapiens) (UniProt P03956).
T3 sequence (whole entry): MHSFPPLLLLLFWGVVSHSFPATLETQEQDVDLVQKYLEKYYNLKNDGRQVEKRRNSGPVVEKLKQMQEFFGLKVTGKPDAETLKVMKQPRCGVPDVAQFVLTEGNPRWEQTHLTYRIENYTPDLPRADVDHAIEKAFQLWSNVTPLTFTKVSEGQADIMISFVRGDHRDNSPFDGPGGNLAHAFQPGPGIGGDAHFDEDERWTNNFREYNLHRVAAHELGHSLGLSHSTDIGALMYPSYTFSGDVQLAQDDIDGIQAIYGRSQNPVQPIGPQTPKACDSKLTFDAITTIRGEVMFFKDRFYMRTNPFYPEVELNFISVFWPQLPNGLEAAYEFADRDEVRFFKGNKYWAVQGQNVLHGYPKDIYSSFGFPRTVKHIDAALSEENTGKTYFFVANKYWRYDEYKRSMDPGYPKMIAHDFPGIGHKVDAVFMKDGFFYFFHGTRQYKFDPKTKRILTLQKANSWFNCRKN
Briefly: Inhibition of MMP1 (unknown origin) assessed as residual activity at 10 uM using (5-FAM/QX) FRET peptide as substrate by fluorescence assay relative to control. The method in brief: as §1

For experiment [12], the target named is T4, Matrilysin (Homo sapiens) (UniProt P09237).
T4 sequence (whole entry): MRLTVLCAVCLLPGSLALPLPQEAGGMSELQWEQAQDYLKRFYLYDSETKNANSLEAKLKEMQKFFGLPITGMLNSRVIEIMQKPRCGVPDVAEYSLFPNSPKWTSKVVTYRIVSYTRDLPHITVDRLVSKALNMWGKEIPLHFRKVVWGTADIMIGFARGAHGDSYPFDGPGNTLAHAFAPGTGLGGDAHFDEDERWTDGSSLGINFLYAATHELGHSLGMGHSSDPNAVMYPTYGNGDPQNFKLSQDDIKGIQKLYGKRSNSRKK
Description: Inhibition of C-terminal tagged human recombinant MMP7 catalytic domain expressed in Escherichia coli assessed as residual activity at 10 uM using (5-FAM/QX) FRET peptide as substrate by fluorescence assay relative to control. The method in brief: as §1

Chain of Stromelysin-1 (Homo sapiens) (P08254 100-477 limits assumed): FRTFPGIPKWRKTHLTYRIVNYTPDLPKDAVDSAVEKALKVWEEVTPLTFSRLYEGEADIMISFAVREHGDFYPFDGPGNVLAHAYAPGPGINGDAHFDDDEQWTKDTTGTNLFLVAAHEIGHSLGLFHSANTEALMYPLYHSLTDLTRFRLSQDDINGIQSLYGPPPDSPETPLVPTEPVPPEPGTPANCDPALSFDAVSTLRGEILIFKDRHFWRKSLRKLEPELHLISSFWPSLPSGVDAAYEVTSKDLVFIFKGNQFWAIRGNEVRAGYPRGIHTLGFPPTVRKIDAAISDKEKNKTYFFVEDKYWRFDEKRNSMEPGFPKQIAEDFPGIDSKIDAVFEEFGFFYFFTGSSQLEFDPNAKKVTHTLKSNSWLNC
Chain of Neutrophil collagenase (Homo sapiens) (P22894 101-467 limits assumed): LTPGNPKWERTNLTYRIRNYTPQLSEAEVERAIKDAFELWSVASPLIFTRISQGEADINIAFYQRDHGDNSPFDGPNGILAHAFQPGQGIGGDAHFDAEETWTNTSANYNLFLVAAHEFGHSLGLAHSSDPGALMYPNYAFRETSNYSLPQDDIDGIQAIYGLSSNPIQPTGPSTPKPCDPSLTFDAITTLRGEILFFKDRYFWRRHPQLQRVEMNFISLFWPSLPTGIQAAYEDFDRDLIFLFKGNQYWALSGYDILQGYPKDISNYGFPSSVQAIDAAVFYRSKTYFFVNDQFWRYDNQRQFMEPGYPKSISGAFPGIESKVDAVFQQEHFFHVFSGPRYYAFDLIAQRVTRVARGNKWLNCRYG
Chain of 72 kDa type IV collagenase (Homo sapiens) (P08253 110-660 limits assumed): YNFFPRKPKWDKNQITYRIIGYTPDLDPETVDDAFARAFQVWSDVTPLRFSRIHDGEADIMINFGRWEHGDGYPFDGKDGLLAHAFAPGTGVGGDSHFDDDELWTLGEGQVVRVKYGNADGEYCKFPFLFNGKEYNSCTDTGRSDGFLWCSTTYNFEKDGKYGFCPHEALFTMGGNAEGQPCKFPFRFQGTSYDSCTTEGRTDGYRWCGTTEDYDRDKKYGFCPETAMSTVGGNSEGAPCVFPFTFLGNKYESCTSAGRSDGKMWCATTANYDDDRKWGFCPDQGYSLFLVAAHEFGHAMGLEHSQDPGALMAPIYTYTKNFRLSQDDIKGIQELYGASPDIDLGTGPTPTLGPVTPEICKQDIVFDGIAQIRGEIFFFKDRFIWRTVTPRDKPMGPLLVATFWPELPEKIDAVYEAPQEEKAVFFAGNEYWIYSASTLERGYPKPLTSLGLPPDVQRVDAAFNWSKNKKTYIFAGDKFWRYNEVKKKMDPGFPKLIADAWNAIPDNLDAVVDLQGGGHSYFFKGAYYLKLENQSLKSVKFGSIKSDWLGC

As for `COc1cc(CNC(=O)C#Cc2cn(Cc3ccc(-c4cnco4)cc3)c(=O)[nH]c2=O)ccc1F`, the Activity in experiment [1] stood at 100%; in experiment [2], 37.3%; in experiment [4], 97.8%; in experiment [5], 88.5%; in [7] it was 2.8%; in experiment [8], 0.4%. The Activity was 96.7% in experiment [9], 97.6% in experiment [10], 100% in experiment [11] and 87.1% in experiment [12]. Further, the IC50 in experiment [3] (read-out: IC50) was 5 nM; in experiment [3] (read-out: pIC50 (converted)) it was 3.63 to 5.5 nM; in [6] (read-out: IC50) it was 31 nM; in experiment [6] (read-out: pIC50 (converted)), 24.5 to 29.5 nM.
